Reference: ChEMBL document CHEMBL1124602, “Diethylstilbestrol-linked cytotoxic agents: synthesis and binding affinity for estrogen receptors” (J Med Chem, 1989)
The source made the active and inactive calls. The rule behind the calls is not given here.

Target: T1, Estrogen receptor (Rattus norvegicus) (UniProt P06211+Q62986)
Experiment: Relative binding affinity (RBA) for estrogen receptor of rat uterine cytosol compared to [3H]estradiol
Type: protein assay
Details: not given
In short: (§1)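 Competitive binding: rat uterine cytosol incubated 30 min at 18 °C with 5 × 10⁻⁹ [³H]estradiol, alone or with increasing competitor (10⁻⁹ to 10⁻⁵ M). Unlabeled estradiol serves as the reference competitor for relative binding affinity.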

SMILES	relative binding affinity (RBA)
CCOCCCC[C@H](c1ccc(O)cc1)[C@@H](CC)c1ccc(O)cc1	1.2
CC[C@@H](c1ccc(O)cc1)[C@H](CCCC(=O)Oc1c(Cl)c(Cl)c(Cl)c(Cl)c1Cl)c1ccc(O)cc1	0.3
CC[C@@H](c1ccc(O)cc1)[C@H](CCCC(=O)N(CC)CC)c1ccc(O)cc1	1
CC[C@@H](c1ccc(O)cc1)[C@H](CCCCOS(C)(=O)=O)c1ccc(O)cc1	1.8
CC[C@@H](c1ccc(O)cc1)[C@H](CCCC(=O)O)c1ccc(O)cc1	0.1
CC[C@@H](c1ccc(O)cc1)[C@H](CCCCCl)c1ccc(O)cc1	3
CCCCCCCC[C@H](c1ccc(O)cc1)[C@@H](CC)c1ccc(O)cc1	0.2
CC[C@@H](c1ccc(O)cc1)[C@H](CCCCO)c1ccc(O)cc1	1.5
CC[C@@H](c1ccc(O)cc1)[C@H](CCCCI)c1ccc(O)cc1	1.5
CCCC[C@H](c1ccc(O)cc1)[C@@H](CC)c1ccc(O)cc1	10
CC[C@@H](c1ccc(O)cc1)[C@H](CCCC(=O)Oc1ccc(Cl)cc1)c1ccc(O)cc1	0.3
CC[C@@H](c1ccc(O)cc1)[C@H](CCCCOC(=O)NCCCl)c1ccc(O)cc1	1

Target: T1, Estrogen receptor (Rattus norvegicus)
Experiment: Relative binding affinity (RBA) for estrogen receptor in rat uterine cytosol compared to [3H]estradiol; No binding
Details: Uterus
In short: as §1

SMILES	relative binding affinity (RBA)
CC[C@@H](c1ccc(O)cc1)[C@H](CCCN[C@H]1C[C@H](O[C@H]2C[C@](O)(C(C)=O)Cc3c(O)c4c(c(O)c32)C(=O)c2c(OC)cccc2C4=O)O[C@@H](C)[C@H]1O)c1ccc(O)cc1	inactive
